Measurements published in PMC7127420 (European Journal of Medicinal Chemistry, 2008).
Where two headings read alike, the source gives them in different places. One block for each molecule: values may come before it.

Experiments:
HIV-1(IIIB) [1] = experiment: Inhibition of HIV-1; type: cell-based, Human immunodeficiency virus type 1; conditions: relative to 8
HIV-1(IIIB) [2] = conditions: ref [1], cited from earlier work; for EC50: read-out: EC50 HIV-1(IIIB), CEM cells
recombinant HIV-2 RT = recombinant HIV-2 RT (Human immunodeficiency virus type 2 subtype A, UniProt P04584); experiment: Anti-reverse transcriptase assay, HIV-2 RT; type: biochemical, HIV-2(ROD)
recombinant HIV-2 RT, sequence (P04584 613-1171 limits assumed): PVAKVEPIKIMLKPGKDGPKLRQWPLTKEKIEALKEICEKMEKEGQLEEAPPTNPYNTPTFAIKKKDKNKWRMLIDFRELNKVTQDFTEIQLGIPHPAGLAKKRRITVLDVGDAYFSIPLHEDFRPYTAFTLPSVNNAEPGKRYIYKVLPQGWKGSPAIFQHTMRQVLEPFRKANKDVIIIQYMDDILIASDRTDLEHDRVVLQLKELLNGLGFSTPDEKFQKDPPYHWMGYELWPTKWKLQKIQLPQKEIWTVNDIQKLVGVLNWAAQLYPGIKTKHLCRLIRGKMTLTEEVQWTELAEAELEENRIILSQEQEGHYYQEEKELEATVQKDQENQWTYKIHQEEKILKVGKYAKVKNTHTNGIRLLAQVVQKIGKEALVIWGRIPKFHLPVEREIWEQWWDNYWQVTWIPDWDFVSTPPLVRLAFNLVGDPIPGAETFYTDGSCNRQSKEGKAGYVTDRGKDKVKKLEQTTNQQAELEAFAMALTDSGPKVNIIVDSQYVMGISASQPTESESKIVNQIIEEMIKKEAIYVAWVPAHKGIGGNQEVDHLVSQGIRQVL
recombinant HIV-2 RT, sequence (P04584 613-1051 partner limits assumed): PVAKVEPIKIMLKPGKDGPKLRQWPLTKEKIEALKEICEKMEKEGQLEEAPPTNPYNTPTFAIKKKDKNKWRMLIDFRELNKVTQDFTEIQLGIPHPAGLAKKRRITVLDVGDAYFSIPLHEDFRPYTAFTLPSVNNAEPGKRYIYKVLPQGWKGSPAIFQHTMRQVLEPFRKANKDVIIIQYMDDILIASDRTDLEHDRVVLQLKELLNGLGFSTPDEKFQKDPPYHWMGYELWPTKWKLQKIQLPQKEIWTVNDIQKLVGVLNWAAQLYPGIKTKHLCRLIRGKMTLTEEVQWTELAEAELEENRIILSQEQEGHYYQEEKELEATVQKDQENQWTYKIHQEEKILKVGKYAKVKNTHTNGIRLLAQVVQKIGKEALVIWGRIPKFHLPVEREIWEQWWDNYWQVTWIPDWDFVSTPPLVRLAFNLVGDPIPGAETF
Outline: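 Recombinant RT derived from HIV-2(ROD). Substrate was [8-3H]dGTP (2.5 μM) on poly(C).oligo(dG)12–18 (0.1 mM), with inhibitor at various concentrations. Incubated 37 °C for 30 min, then stopped with yeast RNA and trichloroacetic acid in Na4P2O7 and held on ice 30 min. Acid-insoluble radioactivity was counted; IC50 was the concentration giving 50% inhibition of RT activity.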

[3] = test system: human T-lymphocyte (CEM) cells; conditions: mock-infected CEM cells; racemic mixture; ref [1]; cited from earlier work
HIV-2(ROD) = conditions: read-out: EC50 HIV-2(ROD); CEM cells; racemic mixture; ref [1]; cited from earlier work
[4] = test system: human T-lymphocyte (CEM) cells; experiment: Cytostatic activity in mock-infected CEM cells; type: cell-based; conditions: concentration required to reduce mock-infected CEM cell viability by 50%
Outline: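 Mock-infected CEM cell cultures were run alongside the HIV-infected CEM cultures. CC50 was the compound concentration inhibiting CEM cell proliferation by 50%.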

Molecule: Cc1cc(C)nc(N2C(=O)CSC2CC23CC4CC(CC(C4)C2)C3)n1 (stereo not shown) [Compound 12, 2-Adamantan-1-ylmethyl-3-(2,6-methylpyrimidin-2-yl)-thiazolidin-4-one]
fold reduction in antiviral potency (anti-HIV-1) (HIV-1(IIIB) [1]): 13 fold

Molecule: Cc1cc(C)nc(N2C(=O)CSC2C23CC4CC(CC(C4)C2)C3)c1 (single isomer, unassigned) [levo isomer]
fold less active than the (+)-isomer (anti-HIV-1 activity) (HIV-1(IIIB) [2]): more than 60 fold

Molecule: Cc1cc(C)nc(N2C(=O)CSC2C23CC4CC(CC(C4)C2)C3)c1 (stereo not shown) [Compound 7, 2-adamantan-1-yl-3-(4,6-dimethylpyridin-2-yl)-thiazolidin-4-one]
CC50 [3]: 42 ± 8.1 µM | EC50 (HIV-1(IIIB) [2]): 0.35 ± 0.175 µM | EC50 (HIV-2(ROD)): > 12 µM

Molecule: Cc1ccnc(N2C(=O)CSC2C23CC4CC(CC(C4)C2)C3)n1 (stereo not shown) [Compound 10, 2-Adamantan-1-yl-3-(4-methylpyrimidin-2-yl)-thiazolidin-4-one]
fold reduction in antiviral potency (anti-HIV-1) (HIV-1(IIIB) [1]): 6 fold

Molecule: 2-Adamantan-1-ylmethyl-3-(2-dimethylaminoethyl)-thiazolidin-4-one [Compound 20]
CC50 [4]: 43 ± 20.1 µM

Molecule: O=C1CSC(c2c(Cl)cccc2Cl)N1CC12CC3CC(CC(C3)C1)C2 (stereo not shown) [Compound 24, 3-Adamantan-1-ylmethyl-2-(2,6-dichlorophenyl)-thiazolidin-4-one]
IC50 (recombinant HIV-2 RT): ≥ 600 µM

Molecule: O=C1CSC(c2c(F)cccc2F)N1CC12CC3CC(CC(C3)C1)C2 (stereo not shown) [Compound 28, 3-Adamantan-1-ylmethyl-2-(2,6-difluorophenyl)-thiazolidin-4-one]
IC50 (recombinant HIV-2 RT): > 600 µM

Second part, led by results:

IC50 (recombinant HIV-2 RT): > 600 µM
Molecule: Cc1cc(C)nc(N2C(=O)CS[C@@H]2C23CC4CC(CC(C4)C2)C3)c1 (single isomer, unassigned; (+)) [7 (R enantiomer), (+)-2-adamantan-1-yl-3-(4,6-dimethyl-pyridin-2-yl)-thiazolidin-4-one, reference compound]
EC50 (HIV-1(IIIB) [2]): 0.178 µM

IC50 (recombinant HIV-2 RT): > 600 µM
Molecule: O=C1CSC(c2c(Cl)cccc2Cl)N1CCC12CC3CC(CC(C3)C1)C2 (stereo not shown) [Compound 25, 3-(2-Adamantan-1-ylethyl)-2-(2,6-dichlorophenyl)-thiazolidin-4-one]

IC50 (recombinant HIV-2 RT): ≥ 600 µM
Molecule: O=C1CSC(c2c(F)cccc2F)N1CCC12CC3CC(CC(C3)C1)C2 (stereo not shown) [Compound 29, 3-(2-Adamantan-1-ylethyl)-2-(2,6-difluorophenyl)-thiazolidin-4-one]
